Measurements of several laboratories.
Protocols differ between the studies behind these lines.
Read-out: metabolic stability
Medium: liver microsomes

| Structure (SMILES) | species | tested at | pH | microsomal CLint [µL/min/mg] |
| --- | --- | --- | --- | --- |
| CC1=C(C(N)=O)C(=O)/C(=C\c2cc(C)n(-c3ccccc3C(F)(F)F)c2C)N1 | mouse | 1 µM |  | 93 |
| CCOC(=O)c1c(-c2cccc(Br)c2)[nH]c2cc(OC)c(F)cc2c1=O | female CD-1 mouse | 19.8 µM | pH 7.4 | < 4 |
| Cc1cc(Nc2ccc(C(F)(F)F)cc2)c2ccccc2n1 | mouse |  |  | 98 |
| CS(=O)(=O)c1ccc(-c2cnc(N)c(-c3ccc(C(F)(F)F)nc3)c2)cc1 | male CD-1 mouse | 1 µM |  | < 11.6 |
| CCC(F)(F)c1nc2nc(C)cc(Nc3ccc(S(F)(F)(F)(F)F)cc3)n2n1 | mouse | 1 µM | pH 7.4 | < 10 |
| COc1cc2[nH]c(-c3cccc(Oc4ccccc4)c3)c(C(=O)OCCCN3CCOCC3)c(=O)c2cc1F | female CD-1 mouse | 19.8 µM | pH 7.4 | > 15 |
| CCOC(=O)C1=C(C)N/C(=C/c2cc(CC)n(-c3ccccc3C(F)(F)F)c2CC)C1=O | mouse | 1 µM |  | 143 |
| c1ccc(CN2CCN(c3nc(-c4ccccn4)nc4ccccc34)CC2)cc1 | mouse |  |  | 393 |
| Cc1cc(Nc2ccc(C(F)(F)F)cc2)n2nc(C(F)(F)F)nc2n1 | mouse | 1 µM | pH 7.4 | < 10 |
| c1ccc(CCNc2nc(-c3ccccn3)nc3ccccc23)nc1 | mouse |  |  | 336 |
| O=C(Nc1ccc2c(c1)B(O)OC2)Nc1ccc(F)c(C(F)(F)F)c1 | mouse |  |  | 34 |
| c1ccc(C2CCN(c3nc(-c4cnn5cccnc45)nc4ccccc34)C2)nc1 (stereo not shown) | mouse |  |  | 153 |
| O=C(C1CCSCC1)N1CC(=O)N2CCc3ccccc3[C@@H]2C1 | mouse | 0.1 µM | pH 7.4 | 324 |
| Oc1ccc(-c2nc(N3CCC(c4ccccn4)C3)c3ccccc3n2)cc1 (stereo not shown) | mouse |  |  | 388 |
| Cc1cc(Nc2ccc(C(F)(F)F)cc2)n2nc(C(C)(F)F)nc2n1 | mouse | 1 µM | pH 7.4 | < 10 |
| N#CC1CCN(c2nc(-c3ccccn3)nc3ccccc23)CC1 | mouse |  |  | 105 |
| CCOC(=O)c1c(-c2cccc(Oc3ccccc3)c2)[nH]c2cc(OC)ccc2c1=O | female CD-1 mouse | 19.8 µM | pH 7.4 | > 15 |
| Cc1cccc(N2CCN(c3nc(-c4ccccn4)nc4ccccc34)CC2)n1 | mouse |  |  | 513 |
| CCOC(=O)c1c(-c2cccc(Cl)c2)[nH]c2cc(OC)c(F)cc2c1=O | female CD-1 mouse | 19.8 µM | pH 7.4 | < 4 |
